Screening results from PubChem BioAssay.
This is a sample that favours compounds with a hit; in the whole collection about 1.4% have one here.
TNAP inh no acc: TNAP (human) inhibition, acceptor-free conditions. P05186. purified TNAP, CDP-star luminescence, 30 min. inhibition, % at 20 µM. hit rate 0.26% among 200,000. AID 1012;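 active = tissue-nonspecific alkaline phosphatase inhibition above about 50% at 20 µM in the single-dose screen, limit read from the data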;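 also: 0% = DMSO negative control and 100% = EDTA positive control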
CHT block: human CHT choline transport inhibition; CHT-expressing cells, membrane potential dye, choline response; hits give low values; B-score at 10 µM; Q9GZV3; AID 488975; hit rate 0.86% among 310,000;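 active = B-score over 3 SD under the library average, and starting fluorescence ratio not unusually high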;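 also: choline stimulus applied at its EC90 after an EC20 pre-addition; B-score computed on integrated fluorescence ratio after choline addition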
ABCB6 inh MLPCN: human ABCB6 transporter inhibition | fluorescence ratio to DMSO, % at 10 µM | hit rate 0.19% among 360,000 | K562-ABCB6 porphyrin accumulation, flow cytometry, 1 h; hits give low values;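 active = fluorescence ratio to DMSO below 75%, the collection mean minus 3 SD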;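 also: signal is porphyrin accumulated inside mitochondria; 100% equals median channel fluorescence of DMSO control wells; lower ratio means ABCB6 inhibition with less porphyrin fluorescence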
Target sequence (Q9NP58 whole entry, looked up): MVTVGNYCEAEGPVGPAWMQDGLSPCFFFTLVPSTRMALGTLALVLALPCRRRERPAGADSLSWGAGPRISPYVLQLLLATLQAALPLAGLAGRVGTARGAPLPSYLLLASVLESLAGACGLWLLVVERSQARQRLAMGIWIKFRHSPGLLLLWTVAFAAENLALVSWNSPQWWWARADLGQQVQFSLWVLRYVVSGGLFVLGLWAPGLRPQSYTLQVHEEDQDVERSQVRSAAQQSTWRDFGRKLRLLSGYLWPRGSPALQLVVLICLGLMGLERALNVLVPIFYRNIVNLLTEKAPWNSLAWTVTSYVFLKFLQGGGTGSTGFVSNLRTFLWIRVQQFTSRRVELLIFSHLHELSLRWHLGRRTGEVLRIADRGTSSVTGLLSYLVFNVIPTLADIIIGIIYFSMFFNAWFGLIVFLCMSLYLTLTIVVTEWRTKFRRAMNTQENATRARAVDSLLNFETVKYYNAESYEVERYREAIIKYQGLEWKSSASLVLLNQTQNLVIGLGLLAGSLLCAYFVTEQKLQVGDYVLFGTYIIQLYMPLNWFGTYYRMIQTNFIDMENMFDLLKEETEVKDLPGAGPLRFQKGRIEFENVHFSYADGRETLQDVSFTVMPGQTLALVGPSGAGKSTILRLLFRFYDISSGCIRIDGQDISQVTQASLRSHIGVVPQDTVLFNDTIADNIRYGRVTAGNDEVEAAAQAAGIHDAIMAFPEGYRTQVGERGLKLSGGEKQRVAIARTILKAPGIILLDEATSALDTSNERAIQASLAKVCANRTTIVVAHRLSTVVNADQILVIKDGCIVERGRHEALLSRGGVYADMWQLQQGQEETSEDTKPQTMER
TNAP inh hi DEA: blocks human TNAP under high phosphate acceptor concentration | P05186 | purified TNAP, CDP-star luminescence, 1 M DEA | inhibition, % at 20 µM | hit rate 0.03% among 200,000 | AID 1135;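 active = over 50% inhibition of tissue-nonspecific alkaline phosphatase at 20 µM in the single-dose screen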;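 also: plate controls were DMSO wells for no effect and EDTA-quenched wells as full inhibition for full effect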
TNAP act hi DEA: increases human TNAP activity under high phosphate acceptor concentration; P05186; activation factor at 20 µM; purified TNAP, CDP-star luminescence, 1 M DEA, 30 min; hits give high values; 0 = EDTA background, 1 = DMSO-only activity; 200,000 tested, under 10 active;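 active = activation factor at least 2 at 20 µM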
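Measured by: Luminescent substrate turnover signal | Test system: Human TNAP | Input: TNAP 1/800 final | Dosing: 20 µM single point | Schedule: 30 min, room temperature | Controls: EDTA wells as negative control, DMSO wells as positive control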
CHT PAM: allosteric activators of human choline transporter CHT | Q9GZV3 | CHT-expressing cells, membrane potential dye, choline EC20; hits give high values; LV-AA mutant CHT in HEK293 cells | hit rate 0.49% among 310,000 | B-score at 10 µM | AID 488977;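 active = initial fluorescence not abnormally high and integrated response B-score, plate-corrected, over 3 SD above library mean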
CHT act confirm: confirmation of human choline transporter (CHT) activators; shares compounds with CHT PAM; CHT-expressing cells, membrane potential dye fluorescence (FDSS); % of choline EC20–EC90 response window; HEK293 expressing CHT LV-AA mutant; choline added at its EC20; activation, % at 10 µM; hit rate 91% among 2,500; AID 504833;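 active = primary screen active, with duplicate mean activation above negative control mean plus 3 SD, cut at about 11% in these data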
HEK293 MP dye: activity in parental HEK293 cells lacking CHT | shares compounds with CHT PAM | membrane potential dye fluorescence (FDSS); measured after EC20 choline addition | ratio readout change at 10 µM, hits read low | hit rate 62% among 2,500 | AID 623908;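 active = duplicate-averaged ratio beyond 3 SD from buffer wells, up or down, though filed actives are nearly all decreases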
The depositor's hits bear a star; i = inactive; x = no result shown.

SMILES	TNAP inh no acc	CHT block	ABCB6 inh MLPCN	TNAP inh hi DEA	TNAP act hi DEA	CHT PAM	CHT act confirm	HEK293 MP dye
Cc1ccc(OCCNC(=O)CCc2ccccc2)cc1C	x	i	100	x	x	i	x	x
O=C(c1ccco1)n1c(=S)nc2ccccn21	-4	i	110	-4	1	i	34*	-24*
COc1ccccc1NC(=O)CNC(c1ccccc1)c1ccccc1	x	i	95	x	x	7.5*	44*	i
Cc1ccc(C)c(CSc2nnc(-c3cccs3)n2Cc2ccco2)c1	-12	i	95	-5	1	7.1*	60*	i
COc1ccc(NC(=O)CCCn2cc([N+](=O)[O-])cn2)cc1	-8	i	93	0	1	i	x	x
C=CCOc1ccc2ccccc2c1CNCCCN1CCOCC1	-13	i	99	-4	1	i	x	x
Cc1cc(OC(C)C(=O)NCCCn2ccnc2)c2c(C)cc(=O)oc2c1 (configuration not stated)	x	i	101	x	x	i	45*	-39*
CNC[C@@H]1Oc2cc(Br)ccc2S(=O)(=O)N([C@@H](C)CO)C[C@@H]1C	x	x	104	x	x	x	x	x
COc1ccc(-c2nnc(-c3cccnc3)o2)cc1OC	-18	i	100	-8	1.1	7.5*	31*	-32*
CCCN(CC(=O)Nc1ccccc1C)C(=O)c1cccc(S(=O)(=O)N2CCc3ccccc3C2)c1	x	i	93	x	x	6.9*	6	i
CCOC(=O)C1(Cc2ccccc2C(F)(F)F)CCN(Cc2ccon2)CC1	x	i	95	x	x	7*	20*	i
COc1ccc(C(C)=O)cc1CSc1nc2ccccc2c(=O)n1-c1ccccc1C	-17	i	96	0	1	i	25*	i
Cn1cc([C@@H]2C[C@H]3CN(Cc4cccc(Cl)c4)C(=O)[C@]34CCCN24)c(-c2ccccc2)n1	-2	i	100	-3	1	i	19*	i
COc1cccc2c(SCC(=O)N/N=C/c3ccccc3)cc(C)nc12	-10	i	96	-3	1	i	x	x
CSc1ccc(CN2C(=O)C(C)ON=C2c2ccccc2F)cc1 (configuration not stated)	x	x	98	x	x	x	x	x
COc1ccc(Cc2nnc(NC(=O)c3ccccc3F)s2)cc1OC	x	i	92	x	x	i	x	x
N#CC12CCCCC1CC1CCCCC1(C#N)N2N (configuration not stated)	x	i	100	x	x	i	x	x
COc1ccc(-c2csc(Nc3cccnc3)n2)cc1OC	-12	i	83	-8	1.1	i	x	x
Cc1nnc(C)c2c(C)n(-c3ccc4ncccc4c3)c(C)c12	4	i	88	-4	1	i	41*	-46*
O=C(NNc1ccc(Cl)cc1)C1CCC1	x	i	102	x	x	i	14*	i
NCc1cc2c3c(c1)CCCN3CCC2	x	i	101	x	x	i	13*	-100*
COc1cccc(C(=O)NCCS(=O)(=O)N2CCN(c3ccccc3)CC2)c1OC	x	x	93	x	x	x	x	x
COc1ccc(CCC(=O)N/N=C/c2ccc3c(c2)OCO3)cc1	x	i	98	x	x	i	x	x
CCC(C)NC(=O)CCC(=O)Nc1ccc2nc(N3CCOCC3)cc(C)c2c1 (configuration not stated)	-6	i	104	0	1	7.9*	59*	-59*
Cc1c(N(C)C)nc2ccccc2c1N	-13	i	99	-2	1	7*	53*	-58*
SMILES	TNAP inh no acc	CHT block	ABCB6 inh MLPCN	TNAP inh hi DEA	TNAP act hi DEA	CHT PAM	CHT act confirm	HEK293 MP dye
FC(F)Sc1ccc(-n2c(-c3ccc(Cl)cc3)c[n+]3c2CCC3)cc1	-6	i	97	-4	1	6.3*	30*	-35*
CCN(CC(=O)NCc1ccc(F)cc1)C(=O)c1oc2ccccc2c1C	x	i	97	x	x	i	x	x
C=CCOC(=O)C1=C[C@@H](c2csc3ccccc23)C[C@@H](OCCCCO)O1	x	i	105	x	x	i	20*	i
CCc1ccccc1Nc1nc(N)nc(COC(=O)CCC(=O)c2ccc(F)cc2)n1	x	x	99	x	x	x	x	x
Cc1cc(C)nc(/N=C(\N)Nc2cccc([N+](=O)[O-])c2)n1	3	i	94	0	1	i	28*	-46*
CCc1ccc(CNC(=O)CCC(=O)N2Cc3cccc(OC)c3Oc3ncccc32)cc1	x	i	97	x	x	i	x	x
CCOC(=O)c1c(CSCc2ccccc2)oc2ccc(O)c(CN(C)C)c12	x	i	93	x	x	11*	25*	i
Cc1ccn2c(c1)nc(=O)c1cc(S(=O)(=O)N3CCCCC3)ccc12	x	i	98	x	x	i	32*	-27*
COc1cc(C2C(C#N)=C(N)Oc3cc(N)ccc32)cc(OC)c1OC (configuration not stated)	0	i	99	3	1	7.7*	40*	i
COC(=O)c1ccc(CSc2nc3ccccc3c(=O)n2-c2ccc(OC)c(OC)c2)o1	-24	i	94	-5	1.1	i	x	x
Cn1cc(S(=O)(=O)Nc2ccc(F)c(Cl)c2)c(=O)n(C)c1=O	x	i	100	x	x	i	x	x
O=C1/C(=C\c2ccc(Br)cc2)SC(=S)N1NS(=O)(=O)c1ccccc1	x	i	98	x	x	i	x	x
CCOc1ccc(S(=O)(=O)NCc2ccco2)c2ccccc12	-6	i	100	-2	1	i	17*	i
COc1c(C)cc(C(O)c2ncc(-c3ccc4ccccc4c3)[nH]2)cc1C (configuration not stated)	x	x	94	x	x	x	x	x
CCOc1ccccc1CNCCNC(=O)c1nonc1N	x	i	97	x	x	i	x	x
Cc1noc(C)c1S(=O)(=O)N1CCCN(C(=O)/C=C/c2ccccc2F)CC1	x	x	97	x	x	x	x	x
CCCn1c2c(c(=N)c3c1CCC3)CCC2	x	i	102	x	x	6.6*	59*	-52*
COc1ccccc1CNC(=O)COc1cc2c(c3oc(=O)cc(C)c13)CCC(C)(C)O2	x	i	93	x	x	i	24*	i
CCn1c(SCC(=O)Nc2ccc(C)cc2)nc2sc3c(c2c1=O)CCN(C)C3	x	i	96	x	x	i	x	x
